ChEMBL document CHEMBL2375208, “Structural, kinetic, and pharmacodynamic mechanisms of D-amino acid oxidase inhibition by small molecules” (J Med Chem, 2013)
pEC50, pIC50, pKd, pKi: −log10 of the molar value. One block for each compound: values may come before it. The source made the active and inactive calls. The rule behind the calls is not given here.

Legend:
[1] = target: T1, D-amino-acid oxidase (Homo sapiens, UniProt P14920); assay: Binding affinity to human recombinant DAAO at 600 nm spectral modification by spectrophotometric analysis in presence of FAD
T1 sequence (P14920 whole entry): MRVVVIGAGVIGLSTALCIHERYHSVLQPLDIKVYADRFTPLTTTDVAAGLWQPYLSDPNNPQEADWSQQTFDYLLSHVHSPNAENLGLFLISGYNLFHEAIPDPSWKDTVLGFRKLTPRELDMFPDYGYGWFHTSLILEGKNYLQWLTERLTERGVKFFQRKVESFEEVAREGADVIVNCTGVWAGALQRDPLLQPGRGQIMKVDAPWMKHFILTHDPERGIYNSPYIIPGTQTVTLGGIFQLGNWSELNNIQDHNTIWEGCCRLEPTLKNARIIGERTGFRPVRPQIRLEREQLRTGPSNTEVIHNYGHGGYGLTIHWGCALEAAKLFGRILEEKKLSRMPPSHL
Summary of the method: (§1)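 Purified human recombinant DAAO holoenzyme (His-tagged construct expressed in E. coli, purified by nickel column and size exclusion) was titrated in its oxidized state with increasing inhibitor concentrations, without substrate turnover. Ligand-induced changes in the FAD visible absorption spectrum were read at the stated wavelength. Kd and SE came from nonlinear regression of absorbance-change saturation curves. Changes above 500 nm indicate a charge-transfer complex.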

[2] = target: T1, D-amino-acid oxidase; assay: Binding affinity to human recombinant DAAO at 440 nm spectral modification by spectrophotometric analysis in presence of FAD; summary of the method: as §1
[3] = target: T1, D-amino-acid oxidase; assay: Binding affinity to human recombinant DAAO at 492 nm spectral modification by spectrophotometric analysis in presence of FAD
Summary of the method: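 Purified human recombinant DAAO, E. coli-expressed and purified on a nickel column then size exclusion, was titrated in the oxidized (holoenzyme) state with rising inhibitor concentrations up to saturation, without substrate turnover. Ligand-induced changes in the FAD visible absorption spectrum were followed. Kd with SE came from nonlinear regression of saturation curves of absorbance change against inhibitor concentration.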

[4] = target: T1, D-amino-acid oxidase; assay: Competitive inhibition of human recombinant DAAO by Michaelis-Menten plot analysis in presence of D-serine
[5] = target: T1, D-amino-acid oxidase; assay: Competitive inhibition of human recombinant DAAO after 1 hr by coupled enzyme assay in presence of D-serine
[6] = target: T1, D-amino-acid oxidase; assay: Binding affinity to human recombinant DAAO by stopped flow spectrophotometric analysis in presence of FAD
[7] = target: T2, D-amino-acid oxidase (Sus scrofa, UniProt P00371); assay: Competitive inhibition of pig kidney DAAO in presence of D-alanine
T2 sequence (P00371 whole entry): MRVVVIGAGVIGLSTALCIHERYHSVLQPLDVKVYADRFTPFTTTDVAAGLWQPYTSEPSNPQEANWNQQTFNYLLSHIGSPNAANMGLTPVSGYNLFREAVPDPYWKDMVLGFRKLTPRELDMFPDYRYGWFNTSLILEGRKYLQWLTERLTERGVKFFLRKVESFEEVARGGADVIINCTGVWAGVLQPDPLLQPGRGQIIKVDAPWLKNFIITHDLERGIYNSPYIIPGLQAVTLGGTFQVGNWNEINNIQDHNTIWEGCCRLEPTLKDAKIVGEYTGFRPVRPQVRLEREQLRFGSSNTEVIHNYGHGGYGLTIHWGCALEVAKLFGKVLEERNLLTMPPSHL

[8] = target: T1, D-amino-acid oxidase
[9] = Drug uptake in C57BL/6 mouse cerebellum at 30 mg/kg, ip after 6 hrs by LC/MS/MS analysis; type: ADME, organism-based; set-up: dose 30 mg/kg, route intraperitoneal; details: read-out: Drug uptake
Summary of the method: (§2)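 Male C57BL/6 mice (20–30 g) were dosed ip in 50 mM phosphate buffer at 5 mL/kg, with controls given vehicle only. Regimens were 12 mg/kg once or repeated at 2, 4 and 6 h, 30 mg/kg, or 125 mg/kg. Mice were killed at set times. Cerebellar inhibitor and D-serine were measured in the same samples, D-serine by chiral LC/MS/MS. Initial rate was the slope over 0–2 h.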

[10] = target: T1, D-amino-acid oxidase; assay: Binding affinity to human recombinant DAAO at 498 nm spectral modification by spectrophotometric analysis in presence of FAD
Summary of the method: (§3)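 Oxidized holoenzyme of purified human recombinant DAAO, titrated with increasing inhibitor in the absence of substrate. Ligand-induced changes in the FAD visible absorption spectrum were read at fixed wavelengths. Kd and SE came from nonlinear regression of saturation of the absorbance change.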

[11] = target: T1, D-amino-acid oxidase; assay: Binding affinity to human recombinant DAAO at 444 nm spectral modification by spectrophotometric analysis in presence of FAD; summary of the method: as §3
[12] = target: T1, D-amino-acid oxidase; assay: Binding affinity to human recombinant DAAO at 395 nm spectral modification by spectrophotometric analysis in presence of FAD; summary of the method: as §3
[13] = target: T1, D-amino-acid oxidase; assay: Binding affinity to human recombinant DAAO at 362 nm spectral modification by spectrophotometric analysis in presence of FAD; summary of the method: as §3
[14] = tested on: Rattus norvegicus; assay: Inhibition of DAAO in ip dosed Sprague-Dawley rat assessed as cerebellum concentration of compound required for 50% accumulation of D-serine after 6 hrs by LC/MS/MS analysis; type: functional, organism-based
Summary of the method: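 Rats received different ip doses. Cerebellum D-serine and inhibitor concentrations were measured 6 h later. EC50 was the inhibitor concentration at half-maximal D-serine increase, from a sigmoidal dose–response fit.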

[15] = Drug uptake in C57BL/6 mouse cerebellum at 125 mg/kg, ip after 3 hrs by LC/MS/MS analysis; type: ADME, organism-based; set-up: dose 125 mg/kg, route intraperitoneal; details: read-out: Drug uptake; summary of the method: as §2
[16] = tested on: Mus musculus; assay: Inhibition of DAAO in C57BL/6 mouse assessed as increase in rate of D-serine accumulation in cerebellum at 125 mg/kg, ip by LC/MS/MS analysis; type: functional, organism-based; set-up: dose 125 mg/kg; summary of the method: as §2
[17] = target: T1, D-amino-acid oxidase; assay: Binding affinity to human recombinant DAAO at 520 nm spectral modification by spectrophotometric analysis in presence of FAD
[18] = target: T1, D-amino-acid oxidase; assay: Binding affinity to human recombinant DAAO at 490 nm spectral modification by spectrophotometric analysis in presence of FAD
[19] = tested on: Rattus norvegicus; assay: Metabolic stability in Sprague-Dawley rat at 3 to 10 mg/kg, po/10 mg/kg, ip by LC/MS/MS analysis; type: ADME, organism-based; set-up: dose 3-10 mg/kg, route intraperitoneal; details: in vivo
[20] = Drug uptake in C57BL/6 mouse cerebellum at 12 mg/kg, ip administered every 2 hrs by LC/MS/MS analysis; type: ADME, organism-based; set-up: dose 12 mg/kg, route intraperitoneal; details: read-out: Drug uptake; summary of the method: as §2
[21] = Drug uptake in C57BL/6 mouse cerebellum at 12 mg/kg, ip after 2 hrs by LC/MS/MS analysis; type: ADME, organism-based; set-up: dose 12 mg/kg, route intraperitoneal; details: read-out: Drug uptake; summary of the method: as §2
[22] = target: T1, D-amino-acid oxidase; assay: Inhibition of DAAO (unknown origin)
[23] = organism: Mus musculus; details: C57BL/6, Cerebellum, 12 mg/kg
[24] = target: T1, D-amino-acid oxidase; assay: Binding affinity to human recombinant DAAO at 496 nm spectral modification by spectrophotometric analysis in presence of FAD; summary of the method: as §1
[25] = target: T1, D-amino-acid oxidase; assay: Binding affinity to human recombinant DAAO at 443 nm spectral modification by spectrophotometric analysis in presence of FAD; summary of the method: as §1
[26] = target: T2, D-amino-acid oxidase; assay: Binding affinity to pig kidney DAAO using D-alanine as substrate

SMILES: O=C(O)c1ccccc1 [BENZOIC ACID]
pKd [3]: 5.66
pKi [4]: 5.70
pIC50 [5]: 5.68
pKd [6]: 5.64
pKd [8]: 5.05

SMILES: Oc1noc2cc(Cl)c(Cl)cc12
pKd [10]: 5.38
pKd [11]: 5.38
pKd [12]: 5.40
pKd [13]: 5.44
pEC50 [14]: 5.82
concentration at 3 h [15]: < 1000 nM
inhibition [16]: Active
pKi [4]: 8.77
pIC50 [5]: 8.51
pKd [6]: 5.72

SMILES: O=C(O)c1cc2sccc2[nH]1
pKd [17]: 5.60
pKd [18]: 6.89
pEC50 [14]: 6.30
Stability [19]: Unstable
concentration at 2 h [20]: > 1000 nM
concentration at 2 h [21]: < 1000 nM
pKi [4]: 8.46
pIC50 [5]: 8.27
pKd [6]: 5.15
pIC50 [22]: 8.27
inhibition [23]: Active

SMILES: O=c1oc2ccccc2cc1O [3-HYDROXYCOUMARIN]
pKd [24]: 5.25
pKd [25]: 5.40
pKi [4]: 7.89
pIC50 [5]: 7.46
pKd [6]: 5.20

SMILES: O=C(O)c1ccc[nH]1
pKd [26]: 4.59

Second part, the compound after the results:

pKd [1]: 5.49
pKd [2]: 5.32
pKd [3]: 5.43
pKi [4]: 6.72
pIC50 [5]: 6.66
pKd [6]: 5.22
SMILES: O=C(O)c1cc2occ(CCc3ccccc3)c2[nH]1

pKi [7]: 5.47
SMILES: O=C(O)c1cc2ccccc2[nH]1 [INDOLE-2-CARBOXYLIC ACID]

concentration at 6 h [9]: > 1000 nM
SMILES: O=C(O)c1cc(CCc2ccc(Cl)cc2)c[nH]1
